Results published in ChEMBL document CHEMBL1147962, “Synthesis and antifungal activity of novel s-substituted 6-fluoro-4-alkyl(aryl)thioquinazoline derivatives” (Bioorg Med Chem, 2007).
In brackets after ≈: the same amount, converted by molar mass. Activity calls are given as the source filed them. The rule behind the calls is not given here.

Columns and labels:
Fusarium graminearum [1] = experiment: Antifungal activity against Gibberella zeae at 500 ug/mL; format: functional
Fusarium oxysporum [2] = experiment: Antifungal activity against Fusarium oxysporum at 500 ug/mL; format: functional
Cytospora [3] = experiment: Antifungal activity against Cytospora mandshurica at 500 ug/mL; format: functional
Cytospora [4] = experiment: Antifungal activity against Cytospora mandshurica; format: functional
Procedure, shortened: (§1)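 Preliminary fungicidal bioassay on plant-pathogenic fungi (G. zeae, F. oxysporum, C. mandshurica), with the commercial fungicide Hymexazol as reference.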

Fusarium oxysporum [5] = experiment: Effect on hyphal morphology of Fusarium oxysporum at 100 ug/mL; format: functional, organism-based
Procedure, shortened: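 Hyphae and cell contents of treated F. oxysporum were examined microscopically against untreated control hyphae.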

Fusarium oxysporum [6] = experiment: Effect on sporule germination of Fusarium oxysporum at 100 ug/mL; format: functional
Procedure, shortened: (§2)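 F. oxysporum spores were exposed to a concentration series. Germination was scored as percentage of spores germinated, and inhibition was calculated relative to an untreated control.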

Fusarium oxysporum [7] = experiment: Antifungal activity against Fusarium oxysporum; format: functional, organism-based; procedure, shortened: as §1
Rhizoctonia solani = experiment: Antifungal activity against Rhizoctonia solani; format: functional, organism-based
Fusarium oxysporum [8] = experiment: Increase in mycelial soluble protein content in Fusarium oxysporum relative to control after 0.5 hrs; format: functional
Procedure, shortened: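 Soluble protein content of treated F. oxysporum mycelia was followed from 0.5 h of exposure and expressed relative to an untreated control. Hymexazol was run alongside as reference.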

Fusarium oxysporum [9] = experiment: Inhibition of sporule germination of Fusarium oxysporum at 60 ug/mL; format: functional; procedure, shortened: as §2
Fusarium oxysporum [10] = experiment: Increase in membrane permeability of Fusarium oxysporum at 100 ug/mL after 5 mins; format: functional
Procedure, shortened: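 F. oxysporum cells were treated and sampled from 5 min onward over a longer time course. Cell-membrane relative permeability rate (%) was measured against an untreated control, with Hymexazol as reference.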

Fusarium oxysporum [11] = experiment: Decrease in mycelial chitosan content in Fusarium oxysporum after 6 hrs relative to control; format: functional; design: scale not given: the % may be the effect or the level left
Procedure, shortened: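 Chitosan content was measured as D-GlcNAc in F. oxysporum mycelia from treated cultures and read 6 h after inoculation. An untreated culture served as control and Hymexazol as the reference fungicide.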

Fusarium oxysporum [12] = experiment: Decrease in mycelial reducing sugar content in Fusarium oxysporum at 6 hrs; format: functional, organism-based
Procedure, shortened: (§3)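 Reducing sugar content (mg/mL) of F. oxysporum mycelia was followed over time, sampled from 0.5 h to 12 h of treatment, against an untreated control.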

Phytophthora infestans = experiment: Antifungal activity Phytophthora infestans; format: functional, organism-based
Fusarium oxysporum [13] = experiment: Effect on mycelial reducing sugar content in Fusarium oxysporum after 12 hrs; format: functional
Procedure, shortened: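 F. oxysporum mycelia were treated and sampled from 0.5 h to 12 h. Mycelial reducing sugar content (mg/mL) was measured at each time point against an untreated control.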

[14] = test system: Colletotrichum gloeosporioides; experiment: Antifungal activity against Colletotrichum gloeosporioides; format: functional, organism-based
Sclerotinia sclerotiorum = experiment: Antifungal activity against Sclerotinia sclerotiorum; format: functional, organism-based
Thanatephorus cucumeris = experiment: Antifungal activity against Thanatephorus cucumeris; format: functional, organism-based
Botrytis cinerea = experiment: Antifungal activity against Botrytis cinerea; format: functional, organism-based
Fusarium graminearum [15] = experiment: Antifungal activity against Gibberella zeae; format: functional, organism-based
Fusarium oxysporum [16] = experiment: Decrease in mycelial reducing sugar content in Fusarium oxysporum after 0.5 hrs relative to control; format: functional; design: scale not given: the % may be the effect or the level left; procedure, shortened: as §3
Fusarium oxysporum [17] = experiment: Decrease in mycelial chitinase activity assessed as D-GlcNAc content in Fusarium oxysporum after 1 hrs; format: functional
Procedure, shortened: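 F. oxysporum mycelia were treated over a time course up to 24 h and compared with an untreated control, with Hymexazol as reference fungicide. Chitinase activity was read as the D-GlcNAc content (mg/mL) produced by the enzyme in 1 h.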

Row | SMILES | inhibition at 500 µg/mL (Fusarium graminearum [1]) [%] | inhibition at 500 µg/mL (Fusarium oxysporum [2]) [%] | inhibition at 500 µg/mL (Cytospora [3]) [%] | EC50 (Cytospora [4]) [µg/mL] | EC50 (Fusarium oxysporum [7]) [µg/mL] | EC50 (Rhizoctonia solani) [µg/mL] | EC50 (Phytophthora infestans) [µg/mL] | EC50 [14] [µg/mL] | EC50 (Sclerotinia sclerotiorum) [µg/mL] | EC50 (Thanatephorus cucumeris) [µg/mL] | EC50 (Botrytis cinerea) [µg/mL] | EC50 (Fusarium graminearum [15]) [µg/mL] | other results
1 | COc1ccc(C(=O)CSc2ncnc3ccc(F)cc23)c(OC)c1OC | 6.2 | 5.3 | 11.2 | – | – | – | – | – | – | – | – | – | –
2 | CCSc1ncnc2ccc(F)cc12 | 100 | 98.5 | 100 | 19.2 (≈ 92.2 µM) | 18.2 (≈ 87.4 µM) | 24.9 (≈ 120 µM) | 26.8 (≈ 129 µM) | 64.2 (≈ 308 µM) | 11.4 (≈ 54.7 µM) | 30.8 (≈ 148 µM) | 8.3 (≈ 39.9 µM) | 12.4 (≈ 59.5 µM) | Activity (Fusarium oxysporum [5]): Active; Activity (Fusarium oxysporum [6]): 6.5%; Activity (Fusarium oxysporum [8]): 33.1%; inhibition at 60 µg/mL (Fusarium oxysporum [9]): 32.9%; Activity (Fusarium oxysporum [10]): 12%; Activity (Fusarium oxysporum [11]): 6.1%; Activity (Fusarium oxysporum [12]): Active; Activity (Fusarium oxysporum [13]): 0.67 mg/mL; Activity (Fusarium oxysporum [16]): 19.8%; Activity (Fusarium oxysporum [17]): 0.0364 mg/mL
3 | Fc1ccc2ncnc(SCc3ccc(Cl)cc3)c2c1 | 7.6 | 5.9 | 11.8 | – | – | – | – | – | – | – | – | – | –
4 | CCCSc1ncnc2ccc(F)cc12 | 96.4 | 89.3 | 94.8 | 25.8 (≈ 116 µM) | 25.1 (≈ 113 µM) | 29.2 (≈ 131 µM) | 26.9 (≈ 121 µM) | 40.1 (≈ 180 µM) | 17.1 (≈ 76.9 µM) | 46.2 (≈ 208 µM) | 13 (≈ 58.5 µM) | 30.1 (≈ 135 µM) | –
5 | CCOC(=O)CSc1ncnc2ccc(F)cc12 | 13.3 | 20.3 | 30.1 | – | – | – | – | – | – | – | – | – | –
6 | C=CCSc1ncnc2ccc(F)cc12 | 100 | 92.3 | 96.9 | 23.3 (≈ 106 µM) | 32.2 (≈ 146 µM) | 46.3 (≈ 210 µM) | 51.2 (≈ 232 µM) | 21.4 (≈ 97.2 µM) | 35.2 (≈ 160 µM) | 40.6 (≈ 184 µM) | 42.4 (≈ 192 µM) | 37 (≈ 168 µM) | –
7 | Fc1ccc2ncnc(SCc3ccccc3)c2c1 | 15 | 18.9 | 21.4 | – | – | – | – | – | – | – | – | – | –
8 | Fc1ccc2ncnc(SCc3ccc(Cl)nc3)c2c1 | 16.3 | 21.9 | 38.5 | – | – | – | – | – | – | – | – | – | –
9 | Cc1cc(O)no1 [HYMEXAZOL] | 100 | 91.3 | 91.2 | – | – | – | – | – | 5.1 (≈ 51.5 µM) | – | 4.6 (≈ 46.4 µM) | – | Activity (Fusarium oxysporum [10]): 6%; Activity (Fusarium oxysporum [13]): 0.85 mg/mL; Activity (Fusarium oxysporum [17]): 0.0411 mg/mL
